Screening results from PubChem.
E coli WT exp: growth inhibitors of wild-type E. coli, primary screen, strain BW25113, expanded library, OD600; OD600 absorbance; growth inhibition, % at 100 µM; 98,000 compounds, 0.15% hits;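 active = growth inhibition above about 50% at one test dose, limit read from the data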;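 also: growth measured after 20 h incubation at 37 °C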
D1 allo mod: D1 CRE-luciferase signal change, two-sided – cell-based, HEK293 D1, dopamine EC30, D1 allosteric modulator project, primary screen; dopamine EC30 potentiation; actives deviate in either direction; B-score at 10 µM; 58,000 compounds, 5.9% hits;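 active = luminescence count or its row- and column-corrected plate score outside the 99.7% band of the plate's sample wells, on either side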
Target sequence (P21728 whole entry, looked up): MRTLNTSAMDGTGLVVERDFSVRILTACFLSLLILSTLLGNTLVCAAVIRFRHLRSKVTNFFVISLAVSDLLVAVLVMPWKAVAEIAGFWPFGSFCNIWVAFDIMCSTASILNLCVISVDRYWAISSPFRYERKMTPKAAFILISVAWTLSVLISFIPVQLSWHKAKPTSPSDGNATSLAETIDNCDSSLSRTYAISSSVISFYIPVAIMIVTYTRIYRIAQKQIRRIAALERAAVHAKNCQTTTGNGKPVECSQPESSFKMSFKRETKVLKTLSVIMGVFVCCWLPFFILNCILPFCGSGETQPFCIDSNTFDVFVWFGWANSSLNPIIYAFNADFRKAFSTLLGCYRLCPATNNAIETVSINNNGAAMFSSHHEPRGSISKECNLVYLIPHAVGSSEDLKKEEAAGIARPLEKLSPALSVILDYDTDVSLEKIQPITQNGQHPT
PostGolgi yeast: phenotypic screen on post-Golgi transport, primary screen. post-Golgi transport phenotypic cell assay. inhibition, % at 10 µM. 98,000 compounds, 0.9% hits. AID 739, 2007;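 also: yeast cells grown in 1536-well plates; yeast grown about 18 h at 30C before absorbance read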
Ecoli tolC: growth inhibitors of E. coli tolC mutant, primary screen, strain BW25113 ΔtolC::kan, 384-well | 65,000 compounds, 2.2% hits | OD615 | growth inhibition, % at 10 µM (by protocol);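 active = growth inhibition at or above a cutoff equal to the mean over every tested compound plus 3 SD, cut at about 60% in these data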;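 also: growth measured after 20 h incubation at 37 °C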
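Material: E. coli BW25113 ΔtolC::kan, tolC deletion mutant strain. Measure: percent growth inhibition. Schedule: 37 °C, 20 h exposure. Doses: single-point testing at 10 µM. Signal: A615 absorbance measurement. Buffer or medium: kanamycin-containing LB broth (50 µg/mL).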
PostGolgi ctrl: growth inhibition of yeast control strain, primary screen, counter-screen for post-Golgi transport modulator project; efflux-deficient yeast background strain, growth absorbance A615, 16 h; inhibition, % at 10 µM; 98,000 compounds, 5% hits; AID 738, 2007
hDAT+cocaine: changed hDAT dopamine uptake under cocaine IC80, either direction, primary screen, cocaine antagonist project, cell-based, LLC-PK1 hDAT, [14C]-dopamine uptake, MLSMR. Sodium-dependent dopamine transporter (Homo sapiens), Q01959. LLC-PK1 hDAT cells, [14C]-dopamine uptake with cocaine IC80; actives deviate in either direction. 110,000 compounds, 1.3% hits. B-score at 10 µM;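 active = Z score or B-score, a plate-position-corrected score, falls beyond the plate's 99.7% confidence bounds, in either direction; inactive = both scores lie inside the 99.7% bounds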;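 also: scored against the spread of the other compound wells on the same plate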
An asterisk follows results filed as active; . = not tested or not shown. Compounds with a hit are over-represented: about 9.3% of the library has one in this group of screens. Rule as the data show it, unless noted: active = inhibition above about 30%; inactive = the rest.

SMILES	E coli WT exp	D1 allo mod	PostGolgi yeast	Ecoli tolC	PostGolgi ctrl	hDAT+cocaine
O=C(CCSc1nc(-c2ccco2)cc(C(F)(F)F)n1)N1CCCc2ccccc21	-17	-0.59	-3	77*	38*	0.37
CCn1cc(C(=O)O)c(=O)c2cnc(N3CCN(C(=O)Nc4ccccc4)CC3)nc21	.	-0.51	.	100*	.	.
COc1ccc(/C(O)=C2/C(=O)C(=O)N(CCCN(C)C)C2c2ccco2)cc1Cl (stereo not drawn)	.	0.24	.	8	.	.
OC(COc1ccc2ccccc2c1)CN1CCN(c2ccc(F)cc2)CC1 (stereo not drawn)	-2	-1.1	1	2	20	-0.017
CC1CC(C)CN(CC(C)(C)NS(=O)(=O)c2ccc(Cl)cc2)C1 (stereo not drawn)	-1	.	60*	.	23	-0.16
COC(=O)c1sccc1NC(=O)c1cc(OC)cc(OC)c1	.	.	.	.	.	-8*
Cc1nc(-c2ccccc2)sc1C1(C)CC(c2cccc(F)c2)=NO1 (stereo not drawn)	.	.	.	.	.	-0.99
CC1(C)Cc2c(C#N)c(N)n(-c3ccccc3)c(=O)c2CO1	-13	3.2	5	-10	16	0.36
CCOC(=O)c1c(C)c(C(=O)NC2CCCCCC2)c(C)n1C	-6	0.41	3	-4	8	0.68
CCC(C)Nc1nc(-c2cccc(OC)c2O)nc2ccccc12 (stereo not drawn)	-9	.	25	12	72*	3.7*
N#Cc1cn(-c2ccccc2)nc1-c1ccco1	-5	.	-2	.	11	0.21
C=CC(C)(C)c1cc2cc3ccoc3cc2oc1=O	.	.	.	.	.	1.3
CC1CC(C)CN(CCCNC(=O)c2ccc3c(c2)NC(=O)C(N2CCCCC2)S3)C1 (stereo not drawn)	4	1.7	21	22	3	0.77
Cc1nnc(NC(=O)c2cccc(NC(=O)C(C)C)c2)s1	5	.	-2	.	1	-7*
COc1ccc(CNC(=O)C2(CC3CC(c4ccccc4)=NO3)CCNCC2)cc1 (stereo not drawn)	.	.	.	.	.	-0.71
Cc1cc(C)c(C)c(OCC(=O)NCc2nc(-c3ccccc3)no2)c1	-9	-0.0033	1	21	41*	0.23
Cc1cccc2cc(CN(C(=O)c3cnccn3)C3CCCCC3)c(Cl)nc12	-6	.	-4	.	33*	0.57
CCc1c(C)sc2nc(C(C)C)nc(SCC(=O)N3CCc4ccccc4C3)c12	-21	.	0	.	31*	-0.99
O=C(NC1CCCC1)c1cccnc1N1CCCCCC1	-7	-0.017	-1	-9	0	0.0004
COc1cnn(-c2ccc(C)cc2)c(=O)c1SCc1ccccc1	5	.	4	.	4	0.043
CC(C)NC(=O)c1ccc2c(c1)nnn2C	5	0.18	1	-11	45*	-0.092
COc1cccc2c(=O)c3ccoc3n(C)c12	.	.	.	.	.	0.59
COC(=O)c1cn(NC(=O)c2cnccn2)c(=O)c2ccccc12	1	-0.88	6	99*	-3	-0.083
CC(O)(CS(=O)(=O)Cc1ccc(Cl)cc1)C(=O)Nc1cccc(C(F)(F)F)c1 (stereo not drawn)	-6	.	-2	.	5	0.62
Cc1nn(-c2ccccc2)c2sc(C(=O)N(CC(=O)NC(C)(C)C)Cc3ccco3)cc12	-9	0.39	6	75*	15	1.1
SMILES	E coli WT exp	D1 allo mod	PostGolgi yeast	Ecoli tolC	PostGolgi ctrl	hDAT+cocaine
O=S(=O)(Nc1ccc2oc(-c3ccccc3)nc2c1)c1ccccc1	-4	.	0	100*	33*	-0.13
COC(=O)c1c(-c2ccc3ccccc3c2)csc1NC(=O)Cc1ccc(OC)c(OC)c1	19	.	-1	.	15	.
CCOc1ccc(-c2nnn(CC#N)n2)cc1OC	.	.	.	.	.	-0.5
CCCCNC(=O)CN(c1cccc(Br)c1)S(C)(=O)=O	.	.	.	.	.	-1.2
CCCCCNC(=O)c1ccc2c(=O)n(CCOC)c(=O)[nH]c2c1	-6	.	25	.	-9	0.24
Clc1ccc(CNCCC2=CCCCC2)cc1	34	.	5	.	6	-0.044
O=C(Nc1ccc(OC(F)F)c(Cl)c1)Nc1ccc2c(c1)OCO2	-2	0.074	0	59	3	-7*
O=C(c1ccc(Cl)cc1)N1CCN(c2ccc(F)cc2)CC1	.	.	.	.	.	-0.14
CCOC(=O)CSC1=NC(=O)CS1	-4	-0.023	2	-1	-2	-0.79
COc1cccc(-c2nnc3n2N=C(c2cc(OC)ccc2OC)CS3)c1	-8	.	8	.	37*	0.77
CCOC(=O)C1=C(C)NC(=O)C(C(N)=O)C12CCCC2 (stereo not drawn)	2	.	4	.	7	-0.078
COC(=O)C1=C(C)N=C2SC(C)C(=O)N2C1c1ccc(C(=O)OC)cc1 (stereo not drawn)	14	1.3	-2	4	36*	0.47
Cc1ccc(-c2noc(CSc3nnnn3C3CCCCC3)n2)cc1	2	.	-7	73*	40*	0.24
CC(C)C(C)(C#N)NC(=O)CSc1ncnc2sc(-c3ccccc3)cc12 (stereo not drawn)	-14	.	-12	.	40*	-0.74
COc1ccc(N2CC(C)Cn3c2nc2c3c(=O)[nH]c(=O)n2C)cc1 (stereo not drawn)	5	-0.35	3	-19	5	1.4
Cc1cccc(-n2ncc3c(N(C)Cc4ccccc4)ncnc32)c1	.	.	.	93*	.	0.6
c1ccc2c(c1)C(=NCC1CCCO1)NC2=NCC1CCCO1 (stereo not drawn)	0	-0.83	-2	-8	0	-0.83
Cc1ccc(S(=O)(=O)NCCn2c(C)cc3ccccc32)cc1	-5	0.88	9	7	5	.
O=C(O)CCC(=O)Nc1nc2ccccc2s1	-9	.	15	.	-3	1.9
COc1ccc(C(=O)Nc2nnc(C(F)(F)F)s2)cc1	-16	-1.2	-3	11	42*	-1.3
COc1cccc(-c2nc(-c3ccc(NC(=O)Cc4ccccc4OC)cc3)no2)c1	1	0.18	8	7	-2	-0.73
CC1CCCC(C)N1C(=O)c1cc(F)c(F)cc1Cl (stereo not drawn)	13	0.59	-6	-5	37*	-0.59
O=C1Nc2ccc([N+](=O)[O-])cc2C1(O)N1CCCCCC1 (stereo not drawn)	0	.	15	.	20	0.56
O=C1c2ccccc2C(Nc2ccc(F)c(Cl)c2)N1c1ccccn1 (stereo not drawn)	8	3.4	-2	2	20	-1.2
S=C(Nc1ccccc1)N1CCCCCC1	5	.	-5	.	1	-8.4*
